Assay results: PubChem BioAssay AID821 (SRMLSC, 2007)
Active and inactive are the calls of the source.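 Rule for the calls: active = compounds whose fitted half-maximal concentration for reducing fibroblast viability is 100 µM or lower; inactive = the rest.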

System: LL 47 lung fibroblast viability, ATP luminescence
Assay: inhibition of LL 47 lung fibroblast growth, concentration-response curve, selectivity screen for endothelial cell growth inhibitor project, cellular system, ATP luminescence readout (AID 821)
Outline: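 Test system: human lung fibroblasts, LL 47 line / Amount: 1,150 cells/well / Schedule: 72 h compound treatment at 37 °C after overnight attachment / Technique: CellTiter-Glo luminescence readout of viable cells / Measure: percent viability relative to untreated wells, EC50 via 4-parameter fit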

SMILES | EC50
CN1C[C@H](CNC(=O)OCc2ccccc2)C[C@@H]2c3cccc4c3c(cn4C)C[C@H]21 | 15 µM
O=C(Oc1cccc2cccnc12)c1ccc2c(c1)OCCO2 | 6.78 µM
O=C(Cn1c(=O)n(CCCC(=O)NC2CCCC2)c(=O)c2ccccc21)NCCC1=CCCCC1 | 19.4 µM
O=c1[nH]c2cc3c(cc2cc1C(c1nnnn1Cc1ccccc1)N1CCCCCC1)OCCO3 (stereo unspecified) | 19.1 µM
O=C(Nc1nc(NC(=O)c2ccco2)n(-c2ccccc2)n1)c1ccccc1 | 11.5 µM
COc1ccc(CN=C(C)c2c(C(F)(F)F)[nH]n(-c3nc4ccccc4s3)c2=O)cc1 | 18 µM
O=S(=O)(c1ccc2c(c1)nc(COc1ccc(Cl)cc1)n2CC1CCCO1)N1CCOCC1 (stereo unspecified) | 8.4 µM
O=C1CC(Sc2nnc(-c3ccccc3O)o2)C(=O)N1c1ccccc1 (stereo unspecified) | 20.8 µM
CCOC(=O)c1c(NC(=O)CCl)sc(C(=O)N(CC)CC)c1C | 6.25 µM
CC1(C)Cc2c(c(N3CCOCC3)nc3snc(N)c23)CO1 | 10.9 µM
O=C(c1ccc(F)cc1)C(CN1CCOCC1)c1ccccc1 (stereo unspecified) | 6.42 µM
COc1ccc(C(=O)C(CN2CCOCC2)c2ccccc2)cc1 (stereo unspecified) | 4.7 µM
Cc1ccc(-c2nn3c(C)nnc3s2)cc1NC(=O)c1ccc(-c2cccc(Cl)c2)o1 | 13.1 µM
O=C(Cc1sc(-c2ccccc2Cl)nc1-c1ccccc1)Nc1ccc(F)cc1 | 19.4 µM
COc1cc2nc(N3CCN(C(=O)c4ccco4)CC3)nc(N)c2cc1OC | 8.04 µM
COc1ccc(C(=O)Oc2c(CN3CCOCC3)cc(Cl)c3cccnc23)cc1 | 6.15 µM
CCc1ccc(-c2nc(CN3CCC(C(=O)N4CCN(c5ccccc5)CC4)CC3)c(C)o2)cc1 | 18.7 µM
OCc1ccc(O)c2ncccc12 | 9.4 µM
Oc1c(I)cc(Cl)c2cccnc12 | 11.4 µM
CC1CC(C)CN(S(=O)(=O)c2ccc(C(=O)Nc3nnc(-c4cccs4)o3)cc2)C1 (stereo unspecified) | 8.61 µM
O=c1[nH]c2cc3c(cc2cc1C(c1nnnn1C1CCCCC1)N1CCSCC1)OCCO3 (stereo unspecified) | 19.7 µM
O=C(Oc1cccc2cccnc12)c1cccs1 | 4.21 µM
CCOC(=O)c1sc2nc(C(C)C)c3c(c2c1N)CC(C)(C)OC3 | 12.4 µM

SMILES | EC50
O=C1CC(c2ccco2)Cc2nc(Nc3nc(-c4ccccc4)c4ccccc4n3)ncc21 (stereo unspecified) | 14 µM
CCOC(=O)c1cnc(-n2nc(C)cc2C)nc1Nc1ccc(N(C)C)cc1 | 14.6 µM
CCCCn1c(=O)c(C(=O)Nc2cnccn2)c(O)c2ccccc21 | 16.1 µM
Cc1ccc(/C=N/Nc2ncc(Cl)cc2Cl)s1 | 15.2 µM
CC(=O)SC(C[N+](=O)[O-])c1cn(C(C)=O)c2ccccc12 (stereo unspecified) | 11.7 µM
Cc1cccc(CS(=O)(=O)c2nnc([C@H](Cc3ccccc3)NC(=O)OC(C)(C)C)o2)c1 | 16.7 µM
COCc1cc(CN2CCCC2)c(O)c2ncccc12 | 11.7 µM
CC(C)=CCC/C(C)=C/CCC(C)NCCN1CCNCC1 (stereo unspecified) | 10.4 µM
CSc1nncc(=O)[nH]1 | 13.1 µM
COc1ccc(Nc2nc(N3CCCC3)nc3ccccc23)c(OC)c1 | 14.4 µM
CCCCCCc1cc2cc(-c3nnc(-c4ccccc4)o3)c(=O)oc2cc1O | 20.3 µM
Cc1ccc(-n2c(SCC(=O)Nc3ccc4c(c3)OCO4)nnc2-c2cccs2)cc1 | 17.5 µM
COC(=O)Nc1ccc(S(=O)(=O)N2c3ccccc3CCC2C)cc1 (stereo unspecified) | 12.5 µM
Cc1cccc(NC(=O)Nc2cccc(Oc3c(F)c(F)c(F)c(F)c3F)c2)c1 | 17.5 µM
Cc1ccc(C)n1NC(=O)c1ccccc1O | 10.3 µM
COc1ccc(C(=O)C(CN2CCOCC2)c2ccccc2)cc1F (stereo unspecified) | 5.53 µM
COc1ccc(-n2nnnc2S(=O)(=O)CC(=O)N2CCCCC2)cc1 | 6.12 µM
O=c1cc(-c2ccccc2)[nH]n1-c1nc2ccccc2[nH]1 | 5.6 µM
O=c1c(Cl)c(NCCCO)cnn1-c1nc2ccccc2[nH]1 | 6.3 µM
COc1ccc2c(c1)c1nc3ccccc3nc1n2CC(=O)OC(C)C | 15.5 µM
Cc1nn(-c2nc3ccccc3s2)c(N)c1Sc1ccc(F)cc1 | 12.8 µM
N#Cc1cc2sc3nnc(-c4ccncc4)n3c2cc1C#N | 15.6 µM
COc1ccc(S(=O)(=O)N2N=C(C)Oc3ccccc3C2=O)cc1 | 19.5 µM

SMILES | EC50
CCn1c(=O)cc(C(=O)OC)sc1=Nc1ccc(F)c(F)c1 | 17.4 µM
O=[N+]([O-])c1ccc(Sc2cccc3cccnc23)c([N+](=O)[O-])c1 | 5.03 µM
CN(C)C(=O)CSc1cccc2cccnc12 | 13.7 µM
CCn1c(SCC(=O)Nc2cc(C)on2)nc2sc3c(c2c1=O)CCCC3 | > 10 µM (inactive)
c1ccc2c(c1)oc1c(Nc3ccc(CN4CCOCC4)cc3)ncnc12 | 17.2 µM
Cc1oc(-c2ccc(Cl)cc2)nc1CN1CCC(C(=O)N2CCN(Cc3ccccc3)CC2)CC1 | 17.5 µM
COC(=O)C1=C(O)/C(=C\c2ccc(CNC(=O)C(=O)Nc3ccc(C)cc3)o2)N=C1C | 9.27 µM
Cc1cc(C)c2oc(-c3ccc(Cl)c(NC(=O)c4ccc(C#N)cc4F)c3)nc2c1 | 6.89 µM
C#CCn1c(=NC(=O)c2ccc(Br)s2)sc2cccc(OC)c21 | 20.1 µM
O=C1CSC(=S)N1Cc1cccnc1 | 9.72 µM
Cc1ccc(S(=O)(=O)N2CCCN(S(=O)(=O)c3ccc(C(F)(F)F)cc3)CC2)cc1 | 16.1 µM
COC(=O)/C=C1\C(=O)N(c2nc3ccccc3s2)C(=S)N1c1ccc(F)cc1 | 17.8 µM
COc1ccccc1-c1nnc2n1N=C(c1ccc(O)c(O)c1)CS2 | 2.68 µM
Cn1c2ccccc2c(=O)c2c(=O)n(C3CCCCC3)c(-c3cccs3)nc21 | 14.2 µM
c1ccc(-c2nc(N3CCCCCC3)c3ccccc3n2)nc1 | 1.73 µM
N#CCC(=O)Nc1ncn(Cc2ccccc2Cl)n1 | 19.7 µM
CC(C)COC(=O)c1ccc2c(c1O)C(=O)c1ccccc1C2=O | 17.9 µM
CN(CCO)c1cc(Sc2nc3ccccc3s2)c2nonc2c1[N+](=O)[O-] | 18.6 µM
CCc1[nH]nc2c1C(c1ccc(Br)s1)C(C#N)=C(N)O2 (stereo unspecified) | 13.6 µM
Cn1c(=O)n(C)c2cc(C(=O)Nc3ccc4c(c3)OCO4)ccc21 | 12.9 µM
CCOC(=O)c1ccccc1Nc1cn(C(C)=O)c2ccccc12 | 14.5 µM
c1ccc(-c2nc3nonc3nc2-c2ccccc2)cc1 | 15.2 µM
CCOC(=O)C1=C(N)n2c(s/c(=C/c3ccco3)c2=O)=C(C(=O)OC)C1c1ccco1 (stereo unspecified) | 9.27 µM

SMILES | EC50
CCCc1[nH]nc2c1C(c1ccc(Br)s1)C(C#N)=C(N)O2 (stereo unspecified) | 9.62 µM
COC(=O)c1ccc2c(=O)n(Cc3ccco3)c(SCC(=O)Nc3ccc(C)c(Cl)c3)nc2c1 | 4.07 µM
Cc1cc(C)c2c(=O)n(CC(=O)NCCCN3CCN(c4ccccc4F)CC3)sc2n1 | 10.2 µM
COc1ccc(-c2cc(C#N)nc(N3CCNCC3)n2)cc1 | 11.8 µM
CC1=CC(C)(C)Nc2ccc(OC(=O)c3cccnc3)cc21 | 7.47 µM
COc1ccc2oc(=O)c(-c3nnc(NCc4ccco4)s3)cc2c1 | 8 µM
COc1ccc(CC(=O)Nc2ccc(-c3nnc(-c4ccc(C)cc4)o3)cc2)cc1 | 12.8 µM
CS(=O)(=O)c1nc(-c2cccs2)cc(C(F)(F)F)n1 | 7.32 µM
O=C(CSc1cccc2cccnc12)N1CCCC1 | 12.7 µM
CCCCCCOC(=O)C(C#N)c1nc2ccccc2nc1N1CCN(CC)CC1 (stereo unspecified) | 17.6 µM
CC1=NOC(=O)/C1=C/c1ccc(-c2ccc(Cl)cc2)o1 | 13.9 µM
Cc1cc(NC(c2cccnc2)c2ccc3cccnc3c2O)no1 (stereo unspecified) | 2.93 µM
Cc1ccc(NC(=O)c2cc(NC(=O)c3ccco3)ccc2N2CCCCC2)cc1 | 18 µM
CC(C)(C)c1nn(-c2ccccc2)c2[nH]c(=O)c(CNCc3ccc4c(c3)OCO4)cc12 | 20.6 µM
COCc1cc(=O)[nH]c(Nc2nc(C)c3ccccc3n2)n1 | 20.3 µM
CN1CCN(S(=O)(=O)c2ccc(NC(=O)Nc3cccc(Cl)c3)cc2)CC1 | 16.5 µM
Cc1ccc(C2Oc3ccccc3C3=C2C(c2cccs2)n2ncnc2N3)cc1 (stereo unspecified) | 19.1 µM
CC(=O)C(C(C)=O)c1c(Cl)c(O)c(O)c2c(C(=O)c3ccccc3)coc12 | 14.5 µM
O=C(Nc1ccc(N2CCOCC2)cc1)Nc1ccc2nc(-c3ccco3)c(-c3ccco3)nc2c1 | 2.18 µM
COC(=O)CS(=O)(=O)c1nnc([C@H](Cc2ccccc2)NC(=O)OC(C)(C)C)o1 | 7.97 µM
Cc1ccc2[nH]c3c(c2c1)CCCC3=O | > 10 µM (inactive)
Cc1cc(C)n(-c2nc3ccccc3c(=O)n2OCC(=O)OCc2ccccc2)n1 | 4 µM
COc1ccc2nc(Nc3nc(CSc4nnnn4-c4ccccc4)cc(=O)[nH]3)nc(C)c2c1 | 13.8 µM

SMILES | EC50
N#CC(c1ccccc1)c1ccc2c(C(F)(F)F)cc(C(F)(F)F)nc2n1 (stereo unspecified) | 18 µM
Cc1ccc2oc3c(c(=O)c2c1)C(c1cccc(Br)c1)N(Cc1ccco1)C3=O (stereo unspecified) | 18.3 µM
Cc1cc(NC(=O)CSc2nc3c(sc4ccccc43)c(=O)n2CCCN2CCOCC2)n[nH]1 | > 10 µM (inactive)
COc1cccc(C(=O)Oc2c(CN3CCOCC3)cc(Cl)c3cccnc23)c1 | 5.95 µM
C=CCn1c(SCC(=O)c2c(N)n(CCC)c(=O)n(C)c2=O)nc2sc(CC)cc2c1=O | 15.3 µM
COC(=O)NC(=C(Cl)Cl)S(=O)(=O)c1ccccc1 | 12.2 µM
O=C1Nc2ccccc2/C1=C/C(=O)c1cccs1 | 6.78 µM
CC1(C)CC(=O)C2=C(C1)Oc1nc3ccccc3cc1C2C(C#N)C#N (stereo unspecified) | 14.5 µM
Cc1cc(C)c2ccc(N)nc2c1O | 2.82 µM
CCOC(=O)C(C(C)=O)c1c(Br)c(O)c(O)c2c(C(=O)c3ccc(C)cc3)coc12 (stereo unspecified) | 8.67 µM
Cn1c(=O)n(C)c2cc(NC(=O)CCl)ccc21 | 10 µM
CC1(C)Cc2ccccc2C(NNC(=O)c2ccccn2)=N1 | 11.5 µM
COc1cc(/C=C(/C(=O)c2cccs2)c2nc3ccccc3[nH]2)cc(OC)c1O | 8.69 µM
COc1ccc(C(=O)Nc2ccccc2C(=O)N(Cc2ccco2)C(C(N)=O)C(C)C)cc1 (stereo unspecified) | 17.4 µM
CC(C)CNC(=O)c1coc(=O)c(Br)c1 | 20.5 µM
Cc1ccccc1-c1nc(CN2CCC(C(=O)NCCCN3CC(C)CC(C)C3)CC2)c(C)o1 (stereo unspecified) | 10.6 µM
Cc1cc(C)n(S(=O)(=O)/C=C/c2ccccc2)n1 | 9.12 µM
CCOC(=O)c1cnc(-n2nc(C)cc2C)nc1NC1CCCCC1 | 14.2 µM
COCCCn1[nH]c2c3c(ccc2c1=O)C(=O)c1ccccc1C3=O | 17 µM
